Source: ChEMBL document CHEMBL3045883, “Antifungal effects of different organic extracts from Melia azedarach L. on phytopathogenic fungi and their isolated active components” (J Agric Food Chem, 2003)
≈ marks a conversion by molar mass, not a printed value.

Legend:
Fusarium verticillioides [1] = test: Antifungal activity against Fusarium verticillioides assessed as growth inhibition after 48 hr by inverted light microscopic analysis; format: functional, organism-based
Method in brief: (§1)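 Broth microdilution: F. verticillioides conidia, 4 days old, from a monosporic culture, in glucose-mineral salts medium at 1 × 10^5 conidia/mL. Pure compounds in DMSO added to wells in duplicate ([…]; final DMSO 2–4%). Controls were spore wells with or without DMSO. Percent growth (0–100) scored visually by inverted light microscope, always by the same operator. IC50 derived by Probit analysis.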

Fusarium verticillioides [2] = test: Antifungal activity against Fusarium verticillioides assessed as growth inhibition at 0.2 mg/mL after 48 hr by inverted light microscopic analysis; format: functional; conditions: read-out: GI; method in brief: as §1
Fusarium verticillioides [3] = test: Fungistatic activity against Fusarium verticillioides after 48 hr by broth microdilution method; format: functional; method in brief: as §1
Fusarium verticillioides [4] = test: Antifungal activity against Fusarium verticillioides assessed as growth inhibition at 0.4 mg/mL after 48 hr by inverted light microscopic analysis; format: functional; conditions: read-out: GI; method in brief: as §1
Fusarium verticillioides [5] = test: Antifungal activity against Fusarium verticillioides assessed as growth inhibition at 0.8 mg/mL after 48 hr by inverted light microscopic analysis; format: functional; conditions: read-out: GI; method in brief: as §1
Fusarium verticillioides [6] = test: Antifungal activity against Fusarium verticillioides assessed as growth inhibition at 0.6 mg/mL after 48 hr by inverted light microscopic analysis; format: functional; conditions: read-out: GI; method in brief: as §1

MIC (Fusarium verticillioides [3]) [µg/mL] | SMILES | IC50 (Fusarium verticillioides [1]) [µg/mL] | growth inhibition (GI) (Fusarium verticillioides [1]) | inhibition of growth at 200 µg/mL (Fusarium verticillioides [2]) [%] | inhibition of growth at 400 µg/mL (Fusarium verticillioides [4]) [%] | inhibition of growth at 800 µg/mL (Fusarium verticillioides [5]) [%] | inhibition of growth at 600 µg/mL (Fusarium verticillioides [6]) [%]
400 (≈ 2240 µM) | COc1cc(/C=C/C=O)ccc1O [CONIFERYL ALDEHYDE] | 240 (≈ 1350 µM) | Dose-dependent effect | 20 | – | – | –
600 (≈ 3940 µM) | COc1cc(C=O)ccc1O [VANILLIN] | 300 (≈ 1970 µM) | Dose-dependent effect | 20 | 65 | – | –
1000 (≈ 2790 µM) | COc1cc(C2OCC3C(c4ccc(O)c(OC)c4)OCC23)ccc1O (racemic) [(+/-)-PINORESINOL] | 760 (≈ 2120 µM) | Dose-dependent effect | – | – | 40 | 20
